According to ChEMBL document CHEMBL1121744, “Synthesis and antihypertensive activity of a series of 8-substituted 1-oxa-3,8-diazaspiro[4.5]decan-2-ones” (J Med Chem, 1981):
“And” between values parts separate entries of the source, which are not always exact repeats. Equal entries are not always repeated. The source made the active and inactive calls. The rule behind the calls is not given here.

How the values were obtained:
[1] = test system: Rattus norvegicus; assay: The antihypertensive activity as percentage fall in systolic blood pressure in spontaneously hypertensive rats after a period of 1 hr for a dose of 50 mg/kg po
[2] = test system: Rattus norvegicus; assay: Antihypertensive activity as percentage fall in systolic blood pressure in spontaneously hypertensive rats after a period of 1 hr for a dose of 50 mg/kg; type: functional, Artery
Outline: (§1)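 Male Okamoto-Aoki SHR, trained, in groups of four matched for mean systolic pressure; one group per run received water vehicle. Oral dosing in water (0.1 mL per 10 g) on two consecutive mornings. After the day-2 dose, rats were restrained at 30.0 ± 1.0 °C. Systolic pressure was read by tail cuff (inflated to 300 mmHg, first pulse) at 1–4 h. % fall is versus the untreated control group, by 1-tail t test (p ≤ 0.05).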

[3] = Distribution coefficient between 1-Octanol and phosphate buffer at pH7.4; type: physicochemical; conditions: 1-octanol/phosphate buffer, pH 7.4
Outline: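 Octanol/buffer distribution measured at pH 7.4 in phosphate with sodium chloride. Either HPLC (0.004 M) or shake flask.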

[4] = test system: Rattus norvegicus; assay: The antihypertensive activity as percentage fall in systolic blood pressure in spontaneously hypertensive rats after a period of 4 hr for a dose of 50 mg/kg po
[5] = test system: Rattus norvegicus; assay: Percentage fall in systolic blood pressure in spontaneously hypertensive rats after 3 h following 50 mg/kg p.o.; type: functional, Artery; conditions: route oral
Outline: as §1

[6] = molecular target: T1, Adrenergic receptor alpha-2 (Rattus norvegicus, UniProt P22086+P19328+P22909); assay: Antagonistic potency of compound for Alpha-2 adrenergic receptor; type: functional
T1 sequence (P22086 whole entry): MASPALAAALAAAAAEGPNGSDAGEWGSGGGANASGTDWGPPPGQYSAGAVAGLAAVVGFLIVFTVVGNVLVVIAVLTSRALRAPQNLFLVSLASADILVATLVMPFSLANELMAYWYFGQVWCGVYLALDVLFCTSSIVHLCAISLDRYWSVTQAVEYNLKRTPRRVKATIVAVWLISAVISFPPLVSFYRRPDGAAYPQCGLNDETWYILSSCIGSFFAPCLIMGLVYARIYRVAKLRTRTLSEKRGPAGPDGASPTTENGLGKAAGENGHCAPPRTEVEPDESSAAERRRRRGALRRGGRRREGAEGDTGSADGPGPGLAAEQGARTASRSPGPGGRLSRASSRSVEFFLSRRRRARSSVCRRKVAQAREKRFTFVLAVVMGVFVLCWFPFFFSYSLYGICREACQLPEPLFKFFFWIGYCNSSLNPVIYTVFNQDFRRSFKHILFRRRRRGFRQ
T1 sequence (P19328 whole entry): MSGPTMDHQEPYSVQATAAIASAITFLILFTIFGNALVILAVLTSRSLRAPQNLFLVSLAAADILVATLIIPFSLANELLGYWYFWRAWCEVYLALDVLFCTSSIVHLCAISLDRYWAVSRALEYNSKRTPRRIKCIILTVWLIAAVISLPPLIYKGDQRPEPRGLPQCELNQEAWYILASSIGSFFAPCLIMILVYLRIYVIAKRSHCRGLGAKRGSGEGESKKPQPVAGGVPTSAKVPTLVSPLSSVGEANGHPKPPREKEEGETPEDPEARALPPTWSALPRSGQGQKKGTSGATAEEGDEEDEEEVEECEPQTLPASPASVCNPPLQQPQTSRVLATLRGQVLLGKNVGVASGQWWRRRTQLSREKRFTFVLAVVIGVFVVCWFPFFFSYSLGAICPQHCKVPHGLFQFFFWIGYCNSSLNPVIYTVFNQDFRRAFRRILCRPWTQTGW
T1 sequence (P22909 whole entry): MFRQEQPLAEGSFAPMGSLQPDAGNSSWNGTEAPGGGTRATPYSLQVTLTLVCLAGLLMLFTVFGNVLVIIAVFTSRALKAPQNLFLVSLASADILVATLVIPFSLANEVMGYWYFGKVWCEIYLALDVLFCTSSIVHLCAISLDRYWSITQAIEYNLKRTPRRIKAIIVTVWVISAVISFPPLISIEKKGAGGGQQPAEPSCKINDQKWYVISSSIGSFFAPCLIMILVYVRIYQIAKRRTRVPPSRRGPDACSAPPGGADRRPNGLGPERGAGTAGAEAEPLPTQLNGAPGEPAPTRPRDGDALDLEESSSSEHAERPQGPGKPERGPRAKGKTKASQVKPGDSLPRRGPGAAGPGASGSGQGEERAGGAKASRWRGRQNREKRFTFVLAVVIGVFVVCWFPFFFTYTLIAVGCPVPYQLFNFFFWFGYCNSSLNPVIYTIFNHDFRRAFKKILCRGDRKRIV

[7] = test system: Rattus norvegicus; assay: The antihypertensive activity as percentage fall in systolic blood pressure in spontaneously hypertensive rats after a period of 3 hr for a dose of 50 mg/kg po
[8] = test system: Rattus norvegicus; assay: The antihypertensive activity as percentage fall in systolic blood pressure in spontaneously hypertensive rats after a period of 2 hr for a dose of 50 mg/kg po
[9] = test system: Rattus norvegicus; assay: Percentage fall in systolic blood pressure in spontaneously hypertensive rats after 2 hr following 50 mg/kg p.o.; type: functional, Artery; conditions: route oral, 50 mg/kg
Outline: as §1

[10] = molecular target: T2, Adrenergic receptor alpha-1 (Rattus norvegicus, UniProt P15823+P23944+P43140); assay: Antagonistic potency of compound for Alpha-1 adrenergic receptor; type: functional
T2 sequence (P15823 whole entry): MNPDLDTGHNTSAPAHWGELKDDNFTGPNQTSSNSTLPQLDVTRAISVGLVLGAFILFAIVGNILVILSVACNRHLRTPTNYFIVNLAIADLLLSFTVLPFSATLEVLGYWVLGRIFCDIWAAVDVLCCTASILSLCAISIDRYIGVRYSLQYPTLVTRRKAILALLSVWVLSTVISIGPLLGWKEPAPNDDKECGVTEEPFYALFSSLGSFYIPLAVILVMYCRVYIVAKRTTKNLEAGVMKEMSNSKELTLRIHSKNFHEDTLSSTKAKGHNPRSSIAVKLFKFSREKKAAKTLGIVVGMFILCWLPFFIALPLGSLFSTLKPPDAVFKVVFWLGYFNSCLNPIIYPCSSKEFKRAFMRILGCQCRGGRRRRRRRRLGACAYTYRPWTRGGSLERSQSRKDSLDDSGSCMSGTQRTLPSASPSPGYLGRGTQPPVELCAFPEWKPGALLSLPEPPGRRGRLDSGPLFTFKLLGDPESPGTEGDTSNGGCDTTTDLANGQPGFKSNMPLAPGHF
T2 sequence (P23944 whole entry): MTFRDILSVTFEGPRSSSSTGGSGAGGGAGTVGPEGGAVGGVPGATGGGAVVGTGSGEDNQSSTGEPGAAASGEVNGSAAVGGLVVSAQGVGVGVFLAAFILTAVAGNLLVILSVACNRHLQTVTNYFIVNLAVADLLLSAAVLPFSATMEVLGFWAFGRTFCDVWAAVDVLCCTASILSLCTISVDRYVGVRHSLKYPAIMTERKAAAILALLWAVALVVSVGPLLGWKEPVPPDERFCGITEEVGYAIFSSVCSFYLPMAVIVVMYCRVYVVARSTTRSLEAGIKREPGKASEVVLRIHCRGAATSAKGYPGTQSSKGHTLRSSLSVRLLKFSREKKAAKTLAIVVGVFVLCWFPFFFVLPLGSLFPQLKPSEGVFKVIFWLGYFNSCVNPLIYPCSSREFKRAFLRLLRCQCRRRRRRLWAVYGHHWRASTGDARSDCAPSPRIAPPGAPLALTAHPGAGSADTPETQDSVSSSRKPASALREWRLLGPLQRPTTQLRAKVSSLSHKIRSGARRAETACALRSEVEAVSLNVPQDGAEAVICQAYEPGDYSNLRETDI
T2 sequence (P43140 whole entry): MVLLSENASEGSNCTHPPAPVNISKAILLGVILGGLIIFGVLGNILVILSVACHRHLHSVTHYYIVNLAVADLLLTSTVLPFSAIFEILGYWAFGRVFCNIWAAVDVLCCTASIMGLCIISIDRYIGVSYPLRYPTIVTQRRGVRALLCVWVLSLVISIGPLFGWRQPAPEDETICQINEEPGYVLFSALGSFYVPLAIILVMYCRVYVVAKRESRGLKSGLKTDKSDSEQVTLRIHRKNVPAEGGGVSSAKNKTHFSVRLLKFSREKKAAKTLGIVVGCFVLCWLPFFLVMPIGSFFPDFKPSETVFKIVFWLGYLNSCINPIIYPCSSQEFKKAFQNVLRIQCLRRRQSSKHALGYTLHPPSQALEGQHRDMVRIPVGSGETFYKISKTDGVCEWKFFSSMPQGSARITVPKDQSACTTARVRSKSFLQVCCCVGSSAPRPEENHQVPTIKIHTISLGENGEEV

[11] = test system: Rattus norvegicus; assay: The antihypertensive activity as percentage fall in systolic blood pressure in spontaneously hypertensive rats after a period of 4 hr for a dose of 75 mg/kg po; NS=Not significant; type: functional, organism-based; parameters: dose 75 mg/kg; conditions: Artery
Outline: (§2)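 Male Okamoto-Aoki SHR, trained, in groups of four matched for systolic pressure, with a concurrent vehicle control group. Oral dosing on two consecutive mornings, in water as solution or suspension at 0.1 mL/10 g. On day 2 rats were restrained at 30.0 ± 1.0 °C. Tail-cuff systolic pressure, four traces per rat, read at each hour. Per cent fall versus control; 1-tail t test, p ≤ 0.05.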

[12] = test system: Rattus norvegicus; assay: The antihypertensive activity as percentage fall in systolic blood pressure in spontaneously hypertensive rats after a period of 3 hr for a dose of 75 mg/kg po; NS=Not significant; type: functional, organism-based; parameters: dose 75 mg/kg; conditions: Artery
Outline: as §2

[13] = test system: Rattus norvegicus; assay: Antihypertensive activity as percentage fall in systolic blood pressure in spontaneously hypertensive rats after a period of 1 hr for a dose of 50 mg/kg po; NS=Not significant; type: functional, organism-based; parameters: dose 50 mg/kg; conditions: Artery
Outline: as §2

[14] = test system: Rattus norvegicus; assay: Antihypertensive activity as percentage fall in systolic blood pressure in spontaneously hypertensive rats after a period of 3 hr for a dose of 50 mg/kg po; NS=Not significant; type: functional, organism-based; parameters: dose 50 mg/kg; conditions: Artery
Outline: as §2

[15] = test system: Rattus norvegicus; assay: Antihypertensive activity as percentage fall in systolic blood pressure in spontaneously hypertensive rats after a period of 4 hr for a dose of 50 mg/kg po; NS=Not significant; type: functional, organism-based; parameters: dose 50 mg/kg; conditions: Artery
Outline: as §2

[16] = test system: Rattus norvegicus; assay: Antihypertensive activity as percentage fall in systolic blood pressure in spontaneously hypertensive rats after a period of 2 hr for a dose of 50 mg/kg po; NS=Not significant; type: functional, organism-based; parameters: dose 50 mg/kg; conditions: Artery
Outline: as §2

SMILES	Decrease in blood pressure [1]	Decrease in blood pressure [2]	logD [3]	Decrease in blood pressure [4]	Decrease in blood pressure [5]	pA2 [6]	Decrease in blood pressure [7]	Decrease in blood pressure [8]	Decrease in blood pressure [9]	pA2 [10]	Decrease in blood pressure [11]	Decrease in blood pressure [12]	Decrease in blood pressure [13]	Decrease in blood pressure [14]	Decrease in blood pressure [15]	Decrease in blood pressure [16]
CCC1NC(=O)OC12CCN(CCc1c[nH]c3ccccc13)CC2 (centres undefined)	23%	39%	1.95	22%	17%	6	17%	27%	27% and 26%	7.6	–	–	–	–	–	–
CC(C)N1CC2(CCN(CCc3c[nH]c4ccccc34)CC2)OC1=O	22%	–	2.4	–	–	–	–	9%	–	–	inactive	inactive	–	–	–	–
CN1CC2(CCN(CCc3c[nH]c4ccccc34)CC2)OC1=O	23%	–	1.73	9%	–	–	8%	18%	–	–	–	–	inactive	inactive	inactive	inactive
